≈ marks a conversion by molar mass, not a printed value.
Legend:
[1] = Inhibition of voltage-dependent N-type calcium channel in human IMR32 cells assessed as effect on calcium influx; format: cell-based; conditions: IMR-32
[2] = target: Voltage-gated L-type calcium channel (Rattus norvegicus, UniProt P22002+Q02485+P27732); assay: Inhibition of voltage-dependent L-type calcium channel in rat thoracic aorta ring assessed as effect on high K+ induced contraction by Magnus method; format: tissue-based
[3] = organism: Rattus norvegicus; assay: Inhibition of voltage-dependent N-type calcium channel in rat superior cervical ganglion neurons assessed as effect on Ba2+ current at holding potential of -60 mV at 10 uM by electrophysiology; format: tissue-based
[4] = Aqueous solubility of the compound; format: physicochemical; conditions: buffer
In short: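 Aqueous suspension left overnight, centrifuged at 10,000 rpm for 5 min; supernatant diluted and quantified by HPLC.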

[5] = Distribution coefficient, log D of the compound; format: physicochemical; conditions: octanol/water
In short: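 Calculated logD at pH 7.4 (PrologD).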

| SMILES | IC50 [1] | IC50 [2] | solubility [4] | logD [5] | inhibition [3] |
| --- | --- | --- | --- | --- | --- |
| COC(OC)C1=C(C(=O)OC/C=C/c2ccccc2)C(c2cccc(Cl)c2)C(C(=O)O)=C(C)N1 (stereo unspecified) | 3 µM | 8.1 µM | > 15 mg/mL | 1.29 | 85% |
| COc1cccc(/C=C/COC(=O)C2=C(C(OC)OC)NC(C)=C(C(=O)O)C2c2cccc(Cl)c2)c1 (stereo unspecified) | 3 µM | 4.4 µM |  |  |  |
| COC(OC)C1=C(C(=O)O)C(c2cccc(Cl)c2)C(C(=O)OC/C=C/c2ccccc2)=C(C)N1 (stereo unspecified) | 3.9 µM | 1.3 µM |  |  |  |
| COc1ccc(/C=C/COC(=O)C2=C(C(OC)OC)NC(C)=C(C(=O)O)C2c2cccc(Cl)c2)cc1 (stereo unspecified) | 2.1 µM | 0.54 µM |  |  |  |
| CN[C@@H](CC(C)C)C(=O)NCCCC(c1ccc(F)cc1)c1ccc(F)cc1 |  |  |  |  | 83% |
| CC1=C(C(=O)O)C(c2cccc([N+](=O)[O-])c2)C(C(=O)OC/C=C/c2ccccc2)=C(C)N1 (stereo unspecified) | 3.5 µM |  |  |  |  |
| COc1ccccc1/C=C/COC(=O)C1=C(C(OC)OC)NC(C)=C(C(=O)O)C1c1cccc(Cl)c1 (stereo unspecified) | 2.5 µM | 5.9 µM | 10.2 mg/mL (≈ 19.8 mM) | 1.2 |  |
| CC1=C(C(=O)O)C(c2cccc(Cl)c2)C(C(=O)OC/C=C/c2ccccc2)=C(C#N)N1 (stereo unspecified) | 5.8 µM | 2 µM |  |  |  |

Continued, in another order:

| IC50 [1] | IC50 [2] | solubility [4] | logD [5] | SMILES | inhibition [3] |
| --- | --- | --- | --- | --- | --- |
| 0.81 µM | 0.007 µM |  |  | CCC1=C(C(=O)OC/C=C/c2ccccc2)C(c2cccc(Cl)c2)C(C(=O)O)=C(C)N1 (stereo unspecified) |  |
| 1 µM |  |  |  | CC1=NC(C)=C(C(=O)O)C(c2cccc(Cl)c2)/C1=C(\O)OC/C=C/c1ccccc1 (stereo unspecified) |  |
| 1.4 µM | 1 µM |  |  | COC(OC)C1=C(C(=O)OC/C=C/c2cccc(Cl)c2)C(c2cccc(Cl)c2)C(C(=O)O)=C(C)N1 (stereo unspecified) |  |
| 1.7 µM |  | 3.5 mg/mL (≈ 6.3 mM) | 3.51 | CC1=C(C(=O)O)C(c2cccc(Cl)c2)C(C(=O)OCCC(c2ccccc2)c2ccccc2)=C(C(F)(F)F)N1 (stereo unspecified) |  |
| 1.8 µM | 2 µM |  |  | COC(OC)C1=C(C(=O)OC/C=C/c2ccc(F)cc2)C(c2cccc(Cl)c2)C(C(=O)O)=C(C)N1 (stereo unspecified) |  |
| 2 µM | 3.2 µM |  |  | COC(OC)C1=C(C(=O)OC/C=C/c2ccc(C(F)(F)F)cc2)C(c2cccc(Cl)c2)C(C(=O)O)=C(C)N1 (stereo unspecified) |  |
| 1.6 µM |  |  |  | COCCOC(=O)C1=C(C)NC(C)=C(C(=O)OC/C=C/c2ccccc2)C1c1cccc([N+](=O)[O-])c1 (stereo unspecified) [CILNIDIPINE] |  |
| 1.7 µM | 1.4 µM |  |  | COC(OC)C1=C(C(=O)OC/C=C/c2ccc(Cl)cc2)C(c2cccc(Cl)c2)C(C(=O)O)=C(C)N1 (stereo unspecified) |  |
| 1.8 µM | 0.7 µM |  |  | COC(OC)C1=C(C(=O)OC/C=C/c2ccccc2Cl)C(c2cccc(Cl)c2)C(C(=O)O)=C(C)N1 (stereo unspecified) |  |
